How the values were obtained:
[1] = biological target: Casein kinase II subunit alpha (Homo sapiens, UniProt P68400); experiment: Inhibition of recombinant CK2alpha1
Method in brief: (§1)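 Purified recombinant kinase, 50 µL reaction. 1 µM [γ-33P]-ATP with substrate; compound added in 10% DMSO. Tested over several concentrations; IC50 in g/mL.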

[2] = biological target: T1, Serine/threonine-protein kinase PLK4 (Homo sapiens, UniProt O00444); experiment: Inhibition of recombinant SAK
T1 sequence (O00444 whole entry): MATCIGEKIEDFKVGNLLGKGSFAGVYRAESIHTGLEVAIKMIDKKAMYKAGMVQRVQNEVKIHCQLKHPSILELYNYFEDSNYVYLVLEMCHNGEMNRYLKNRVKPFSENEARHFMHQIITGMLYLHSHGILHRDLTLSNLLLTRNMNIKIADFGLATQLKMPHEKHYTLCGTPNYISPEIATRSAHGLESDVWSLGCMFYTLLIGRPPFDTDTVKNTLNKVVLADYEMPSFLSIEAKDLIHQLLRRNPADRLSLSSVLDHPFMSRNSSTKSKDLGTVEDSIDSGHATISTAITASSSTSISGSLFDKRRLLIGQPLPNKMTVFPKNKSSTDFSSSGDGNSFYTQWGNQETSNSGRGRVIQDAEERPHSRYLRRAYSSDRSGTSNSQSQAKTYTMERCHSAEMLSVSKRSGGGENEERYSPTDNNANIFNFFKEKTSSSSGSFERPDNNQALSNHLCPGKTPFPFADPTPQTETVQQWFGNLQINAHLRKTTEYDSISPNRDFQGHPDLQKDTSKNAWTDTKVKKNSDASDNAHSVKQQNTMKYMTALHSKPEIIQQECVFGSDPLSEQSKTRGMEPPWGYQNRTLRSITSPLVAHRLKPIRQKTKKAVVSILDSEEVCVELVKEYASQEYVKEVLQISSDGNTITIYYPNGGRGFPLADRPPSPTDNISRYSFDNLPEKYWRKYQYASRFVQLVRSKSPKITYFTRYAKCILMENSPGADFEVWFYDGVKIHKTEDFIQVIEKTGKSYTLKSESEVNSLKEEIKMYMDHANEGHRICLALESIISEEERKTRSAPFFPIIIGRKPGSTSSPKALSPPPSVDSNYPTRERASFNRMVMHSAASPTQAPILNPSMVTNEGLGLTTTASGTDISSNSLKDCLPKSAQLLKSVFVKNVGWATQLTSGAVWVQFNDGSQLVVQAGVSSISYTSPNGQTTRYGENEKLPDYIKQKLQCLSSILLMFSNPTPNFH

[3] = biological target: T2, Receptor-type tyrosine-protein kinase FLT3 (Homo sapiens, UniProt P36888); experiment: Inhibition of recombinant FLT3; method in brief: as §1
T2 sequence (P36888 whole entry): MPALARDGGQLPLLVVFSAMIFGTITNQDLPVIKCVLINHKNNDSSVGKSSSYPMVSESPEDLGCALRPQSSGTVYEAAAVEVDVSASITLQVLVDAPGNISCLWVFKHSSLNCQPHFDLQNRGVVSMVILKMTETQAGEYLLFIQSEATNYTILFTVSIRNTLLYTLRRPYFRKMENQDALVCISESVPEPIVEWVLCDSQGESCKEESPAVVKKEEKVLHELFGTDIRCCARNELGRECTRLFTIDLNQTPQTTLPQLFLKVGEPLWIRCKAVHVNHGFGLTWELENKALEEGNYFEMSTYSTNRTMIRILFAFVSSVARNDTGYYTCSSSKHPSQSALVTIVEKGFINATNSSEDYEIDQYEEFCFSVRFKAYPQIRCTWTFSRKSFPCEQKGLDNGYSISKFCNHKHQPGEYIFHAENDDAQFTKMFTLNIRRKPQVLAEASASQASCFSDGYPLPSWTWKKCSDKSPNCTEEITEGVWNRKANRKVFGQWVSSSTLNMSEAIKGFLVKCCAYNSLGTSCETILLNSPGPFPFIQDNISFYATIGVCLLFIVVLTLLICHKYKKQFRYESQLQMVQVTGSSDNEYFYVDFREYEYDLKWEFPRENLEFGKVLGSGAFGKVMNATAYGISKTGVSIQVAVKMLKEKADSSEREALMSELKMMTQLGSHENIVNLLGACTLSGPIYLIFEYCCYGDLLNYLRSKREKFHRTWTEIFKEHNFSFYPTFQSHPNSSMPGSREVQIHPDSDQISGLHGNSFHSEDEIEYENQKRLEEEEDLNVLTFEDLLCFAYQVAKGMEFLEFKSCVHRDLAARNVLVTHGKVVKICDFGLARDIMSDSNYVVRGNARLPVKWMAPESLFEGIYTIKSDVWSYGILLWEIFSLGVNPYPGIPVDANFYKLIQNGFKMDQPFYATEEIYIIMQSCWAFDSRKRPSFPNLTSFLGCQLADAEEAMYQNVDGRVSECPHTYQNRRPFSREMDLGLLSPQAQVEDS

[4] = biological target: Vascular endothelial growth factor receptor 2 (Homo sapiens, UniProt P35968); experiment: Inhibition of recombinant VEGFR2; method in brief: as §1
[5] = biological target: Insulin-like growth factor 1 receptor (Homo sapiens, UniProt P08069); experiment: Inhibition of recombinant IGF1R; method in brief: as §1
[6] = biological target: Vascular endothelial growth factor receptor 3 (Homo sapiens, UniProt P35916); experiment: Inhibition of recombinant VEGFR3; method in brief: as §1
[7] = biological target: T3, NUAK family SNF1-like kinase 1 (Homo sapiens, UniProt O60285); experiment: Inhibition of recombinant ARK5
T3 sequence (O60285 whole entry): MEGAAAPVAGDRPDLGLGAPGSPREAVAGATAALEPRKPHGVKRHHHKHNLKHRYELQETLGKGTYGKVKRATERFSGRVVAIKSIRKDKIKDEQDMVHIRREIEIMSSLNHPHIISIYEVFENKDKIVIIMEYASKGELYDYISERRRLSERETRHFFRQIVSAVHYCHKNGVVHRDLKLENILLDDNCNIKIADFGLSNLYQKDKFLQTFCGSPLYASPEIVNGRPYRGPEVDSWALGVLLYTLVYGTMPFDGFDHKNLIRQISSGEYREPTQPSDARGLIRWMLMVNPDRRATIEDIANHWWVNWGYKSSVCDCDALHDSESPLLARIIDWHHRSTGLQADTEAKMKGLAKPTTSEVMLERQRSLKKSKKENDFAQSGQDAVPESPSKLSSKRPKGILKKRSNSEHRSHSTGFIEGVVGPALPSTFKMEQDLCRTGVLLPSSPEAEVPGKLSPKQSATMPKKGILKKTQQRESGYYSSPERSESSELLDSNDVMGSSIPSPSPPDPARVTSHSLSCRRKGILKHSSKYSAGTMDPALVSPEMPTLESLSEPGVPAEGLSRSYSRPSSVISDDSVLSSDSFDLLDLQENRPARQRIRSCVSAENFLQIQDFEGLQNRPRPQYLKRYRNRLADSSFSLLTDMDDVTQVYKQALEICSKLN

[8] = biological target: RAC-alpha serine/threonine-protein kinase (Homo sapiens, UniProt P31749); experiment: Inhibition of recombinant AKT1; method in brief: as §1
Angiopoietin-1 receptor = Angiopoietin-1 receptor (Homo sapiens, UniProt Q02763); experiment: Inhibition of recombinant TIE2
[9] = biological target: Cyclin-dependent kinase 4/G1/S-specific cyclin-D1 (Homo sapiens, UniProt P11802); experiment: Inhibition of recombinant CDK4/CycD1
[10] = biological target: Platelet-derived growth factor receptor beta (Homo sapiens, UniProt P09619); experiment: Inhibition of recombinant PDGFRbeta
Ephrin type-B receptor 4 = biological target: T4, Ephrin type-B receptor 4 (Homo sapiens, UniProt P54760); experiment: Inhibition of recombinant EPHB4; method in brief: as §1
T4 sequence (P54760 whole entry): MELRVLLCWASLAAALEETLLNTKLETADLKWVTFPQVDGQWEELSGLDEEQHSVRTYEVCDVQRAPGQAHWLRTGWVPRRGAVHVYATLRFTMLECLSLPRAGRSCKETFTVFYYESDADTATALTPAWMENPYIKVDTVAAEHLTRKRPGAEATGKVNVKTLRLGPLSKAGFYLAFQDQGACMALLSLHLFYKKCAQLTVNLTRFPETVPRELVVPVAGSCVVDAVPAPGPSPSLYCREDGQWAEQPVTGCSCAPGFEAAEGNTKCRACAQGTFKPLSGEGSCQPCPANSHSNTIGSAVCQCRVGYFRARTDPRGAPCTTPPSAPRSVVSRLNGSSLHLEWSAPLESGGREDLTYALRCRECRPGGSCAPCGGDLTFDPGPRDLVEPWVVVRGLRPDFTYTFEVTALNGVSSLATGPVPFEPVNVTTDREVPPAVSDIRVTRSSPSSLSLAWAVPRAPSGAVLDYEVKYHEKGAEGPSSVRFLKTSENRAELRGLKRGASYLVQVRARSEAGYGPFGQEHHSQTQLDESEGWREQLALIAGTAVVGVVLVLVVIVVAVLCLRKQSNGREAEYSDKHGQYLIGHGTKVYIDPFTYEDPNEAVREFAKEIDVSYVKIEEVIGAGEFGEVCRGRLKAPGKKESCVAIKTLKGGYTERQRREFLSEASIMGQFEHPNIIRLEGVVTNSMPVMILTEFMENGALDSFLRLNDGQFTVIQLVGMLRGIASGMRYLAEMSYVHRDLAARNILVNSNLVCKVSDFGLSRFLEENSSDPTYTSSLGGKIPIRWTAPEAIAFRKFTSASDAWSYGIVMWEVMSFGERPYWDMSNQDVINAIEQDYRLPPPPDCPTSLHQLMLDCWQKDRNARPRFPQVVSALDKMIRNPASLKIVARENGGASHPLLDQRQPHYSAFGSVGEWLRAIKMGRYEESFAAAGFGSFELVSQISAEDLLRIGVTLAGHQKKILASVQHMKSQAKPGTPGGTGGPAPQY

[11] = biological target: Mitogen-activated protein kinase kinase kinase 8 (Homo sapiens, UniProt P41279); experiment: Inhibition of recombinant COT
[12] = biological target: Serine/threonine-protein kinase PLK1 (Homo sapiens, UniProt P53350); experiment: Inhibition of recombinant PLK1
[13] = biological target: Receptor tyrosine-protein kinase erbB-2 (Homo sapiens, UniProt P04626); experiment: Inhibition of recombinant ERBB2
Focal adhesion kinase 1 = Focal adhesion kinase 1 (Homo sapiens, UniProt Q05397); experiment: Inhibition of recombinant FAK
[14] = biological target: Cyclin-dependent kinase 2 (Homo sapiens, UniProt P24941); experiment: Inhibition of recombinant CDK2/CycA; method in brief: as §1
[15] = biological target: Serine/threonine-protein kinase B-raf (Homo sapiens, UniProt P15056, V600E); experiment: Inhibition of recombinant B-RAF-V600E mutant; method in brief: as §1
Aurora kinase A = biological target: T5, Aurora kinase A (Homo sapiens, UniProt O14965); experiment: Inhibition of recombinant Aurora A; method in brief: as §1
T5 sequence (O14965 whole entry): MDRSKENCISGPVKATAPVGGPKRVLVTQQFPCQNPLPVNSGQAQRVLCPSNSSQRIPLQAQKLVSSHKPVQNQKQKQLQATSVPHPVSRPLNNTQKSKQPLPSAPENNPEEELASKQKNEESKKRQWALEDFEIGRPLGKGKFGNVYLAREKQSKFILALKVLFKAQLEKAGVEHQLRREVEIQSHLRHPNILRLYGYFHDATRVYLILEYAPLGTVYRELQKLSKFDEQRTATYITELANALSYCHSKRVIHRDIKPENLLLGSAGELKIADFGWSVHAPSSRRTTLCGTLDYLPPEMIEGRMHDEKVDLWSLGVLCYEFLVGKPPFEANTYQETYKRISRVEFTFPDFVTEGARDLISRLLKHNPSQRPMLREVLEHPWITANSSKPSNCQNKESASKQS

Aurora kinase B = Aurora kinase B (Homo sapiens, UniProt Q96GD4); experiment: Inhibition of recombinant Aurora B; method in brief: as §1
Sequence of Aurora kinase B (Q96GD4 whole entry): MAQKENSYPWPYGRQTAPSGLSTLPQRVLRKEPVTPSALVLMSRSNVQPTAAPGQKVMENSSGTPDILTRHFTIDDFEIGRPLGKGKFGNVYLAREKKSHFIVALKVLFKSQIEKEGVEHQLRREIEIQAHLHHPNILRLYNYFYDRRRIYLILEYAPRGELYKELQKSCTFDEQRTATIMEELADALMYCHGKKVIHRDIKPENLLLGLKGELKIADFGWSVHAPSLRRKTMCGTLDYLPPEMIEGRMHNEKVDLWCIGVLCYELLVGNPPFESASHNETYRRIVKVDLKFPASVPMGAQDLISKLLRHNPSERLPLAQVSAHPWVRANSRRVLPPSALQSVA

Sequence of Serine/threonine-protein kinase PLK1 (P53350 whole entry): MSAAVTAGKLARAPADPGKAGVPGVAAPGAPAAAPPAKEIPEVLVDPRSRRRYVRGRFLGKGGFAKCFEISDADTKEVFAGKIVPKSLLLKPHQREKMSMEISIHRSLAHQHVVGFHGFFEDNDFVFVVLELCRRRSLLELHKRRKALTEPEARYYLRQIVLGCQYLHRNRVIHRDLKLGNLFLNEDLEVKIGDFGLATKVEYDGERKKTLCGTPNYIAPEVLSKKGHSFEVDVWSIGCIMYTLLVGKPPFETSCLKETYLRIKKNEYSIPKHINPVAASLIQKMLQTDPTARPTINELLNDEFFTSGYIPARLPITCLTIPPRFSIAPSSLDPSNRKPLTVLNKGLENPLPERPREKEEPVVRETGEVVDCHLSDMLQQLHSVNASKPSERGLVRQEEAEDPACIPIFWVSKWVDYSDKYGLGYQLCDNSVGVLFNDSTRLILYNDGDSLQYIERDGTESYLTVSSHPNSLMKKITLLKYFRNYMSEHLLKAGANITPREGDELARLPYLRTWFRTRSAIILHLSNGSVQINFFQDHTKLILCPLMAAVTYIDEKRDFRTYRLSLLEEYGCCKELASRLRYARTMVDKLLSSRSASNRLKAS
Sequence of RAC-alpha serine/threonine-protein kinase (P31749 whole entry): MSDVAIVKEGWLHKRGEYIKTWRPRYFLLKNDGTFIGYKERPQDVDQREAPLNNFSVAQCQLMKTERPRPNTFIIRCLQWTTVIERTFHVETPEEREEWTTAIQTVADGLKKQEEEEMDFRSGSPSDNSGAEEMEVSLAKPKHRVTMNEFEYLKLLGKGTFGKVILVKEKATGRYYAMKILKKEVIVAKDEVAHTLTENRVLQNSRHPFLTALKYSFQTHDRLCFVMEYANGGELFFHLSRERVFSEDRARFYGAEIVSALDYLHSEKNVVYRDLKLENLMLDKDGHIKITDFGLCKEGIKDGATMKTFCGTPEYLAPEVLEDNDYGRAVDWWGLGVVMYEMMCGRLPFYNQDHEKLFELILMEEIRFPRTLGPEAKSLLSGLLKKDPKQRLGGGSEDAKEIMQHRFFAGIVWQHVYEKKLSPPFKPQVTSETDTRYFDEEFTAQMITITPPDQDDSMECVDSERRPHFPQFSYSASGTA
Sequence of Receptor tyrosine-protein kinase erbB-2 (P04626 whole entry): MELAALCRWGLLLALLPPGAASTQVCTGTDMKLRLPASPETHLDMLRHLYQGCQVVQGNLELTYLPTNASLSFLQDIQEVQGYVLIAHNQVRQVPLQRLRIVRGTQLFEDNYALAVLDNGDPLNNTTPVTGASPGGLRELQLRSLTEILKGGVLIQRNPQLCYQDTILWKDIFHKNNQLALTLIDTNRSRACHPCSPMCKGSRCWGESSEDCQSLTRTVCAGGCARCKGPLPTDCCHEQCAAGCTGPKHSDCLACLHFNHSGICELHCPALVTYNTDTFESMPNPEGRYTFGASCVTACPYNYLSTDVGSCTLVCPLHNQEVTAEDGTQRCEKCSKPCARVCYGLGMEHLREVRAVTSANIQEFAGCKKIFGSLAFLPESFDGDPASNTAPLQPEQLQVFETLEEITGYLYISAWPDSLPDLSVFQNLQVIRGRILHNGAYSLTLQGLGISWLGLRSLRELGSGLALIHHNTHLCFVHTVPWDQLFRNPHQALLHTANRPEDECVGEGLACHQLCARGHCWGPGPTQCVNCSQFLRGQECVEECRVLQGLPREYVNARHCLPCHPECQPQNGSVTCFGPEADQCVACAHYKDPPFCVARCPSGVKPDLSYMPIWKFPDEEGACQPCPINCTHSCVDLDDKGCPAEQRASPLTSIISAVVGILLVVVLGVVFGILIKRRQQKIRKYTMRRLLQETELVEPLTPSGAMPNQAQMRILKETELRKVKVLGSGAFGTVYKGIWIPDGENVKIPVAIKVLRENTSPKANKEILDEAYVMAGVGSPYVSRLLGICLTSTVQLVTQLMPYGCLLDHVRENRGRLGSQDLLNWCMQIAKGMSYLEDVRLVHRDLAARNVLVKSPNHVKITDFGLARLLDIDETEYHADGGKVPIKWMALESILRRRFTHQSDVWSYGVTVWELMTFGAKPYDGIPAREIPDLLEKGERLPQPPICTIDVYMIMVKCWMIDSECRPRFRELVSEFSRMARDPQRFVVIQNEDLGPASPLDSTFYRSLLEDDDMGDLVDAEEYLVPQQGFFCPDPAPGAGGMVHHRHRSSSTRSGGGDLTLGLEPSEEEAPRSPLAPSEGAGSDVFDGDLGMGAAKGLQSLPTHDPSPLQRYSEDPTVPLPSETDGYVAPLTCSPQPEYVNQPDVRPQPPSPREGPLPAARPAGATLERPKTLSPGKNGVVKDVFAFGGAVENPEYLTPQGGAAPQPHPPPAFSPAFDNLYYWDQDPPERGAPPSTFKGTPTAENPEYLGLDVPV
Sequence of Casein kinase II subunit alpha (P68400 whole entry): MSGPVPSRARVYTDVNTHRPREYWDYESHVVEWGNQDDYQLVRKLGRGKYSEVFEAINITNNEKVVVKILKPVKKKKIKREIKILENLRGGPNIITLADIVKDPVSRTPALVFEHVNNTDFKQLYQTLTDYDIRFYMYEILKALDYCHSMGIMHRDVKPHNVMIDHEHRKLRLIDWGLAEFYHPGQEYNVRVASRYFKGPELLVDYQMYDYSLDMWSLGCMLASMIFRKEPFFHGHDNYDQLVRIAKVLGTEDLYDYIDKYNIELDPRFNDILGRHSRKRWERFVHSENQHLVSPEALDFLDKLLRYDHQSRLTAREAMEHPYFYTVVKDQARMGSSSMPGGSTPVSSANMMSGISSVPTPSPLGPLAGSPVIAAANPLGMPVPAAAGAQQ
Sequence of Vascular endothelial growth factor receptor 2 (P35968 whole entry): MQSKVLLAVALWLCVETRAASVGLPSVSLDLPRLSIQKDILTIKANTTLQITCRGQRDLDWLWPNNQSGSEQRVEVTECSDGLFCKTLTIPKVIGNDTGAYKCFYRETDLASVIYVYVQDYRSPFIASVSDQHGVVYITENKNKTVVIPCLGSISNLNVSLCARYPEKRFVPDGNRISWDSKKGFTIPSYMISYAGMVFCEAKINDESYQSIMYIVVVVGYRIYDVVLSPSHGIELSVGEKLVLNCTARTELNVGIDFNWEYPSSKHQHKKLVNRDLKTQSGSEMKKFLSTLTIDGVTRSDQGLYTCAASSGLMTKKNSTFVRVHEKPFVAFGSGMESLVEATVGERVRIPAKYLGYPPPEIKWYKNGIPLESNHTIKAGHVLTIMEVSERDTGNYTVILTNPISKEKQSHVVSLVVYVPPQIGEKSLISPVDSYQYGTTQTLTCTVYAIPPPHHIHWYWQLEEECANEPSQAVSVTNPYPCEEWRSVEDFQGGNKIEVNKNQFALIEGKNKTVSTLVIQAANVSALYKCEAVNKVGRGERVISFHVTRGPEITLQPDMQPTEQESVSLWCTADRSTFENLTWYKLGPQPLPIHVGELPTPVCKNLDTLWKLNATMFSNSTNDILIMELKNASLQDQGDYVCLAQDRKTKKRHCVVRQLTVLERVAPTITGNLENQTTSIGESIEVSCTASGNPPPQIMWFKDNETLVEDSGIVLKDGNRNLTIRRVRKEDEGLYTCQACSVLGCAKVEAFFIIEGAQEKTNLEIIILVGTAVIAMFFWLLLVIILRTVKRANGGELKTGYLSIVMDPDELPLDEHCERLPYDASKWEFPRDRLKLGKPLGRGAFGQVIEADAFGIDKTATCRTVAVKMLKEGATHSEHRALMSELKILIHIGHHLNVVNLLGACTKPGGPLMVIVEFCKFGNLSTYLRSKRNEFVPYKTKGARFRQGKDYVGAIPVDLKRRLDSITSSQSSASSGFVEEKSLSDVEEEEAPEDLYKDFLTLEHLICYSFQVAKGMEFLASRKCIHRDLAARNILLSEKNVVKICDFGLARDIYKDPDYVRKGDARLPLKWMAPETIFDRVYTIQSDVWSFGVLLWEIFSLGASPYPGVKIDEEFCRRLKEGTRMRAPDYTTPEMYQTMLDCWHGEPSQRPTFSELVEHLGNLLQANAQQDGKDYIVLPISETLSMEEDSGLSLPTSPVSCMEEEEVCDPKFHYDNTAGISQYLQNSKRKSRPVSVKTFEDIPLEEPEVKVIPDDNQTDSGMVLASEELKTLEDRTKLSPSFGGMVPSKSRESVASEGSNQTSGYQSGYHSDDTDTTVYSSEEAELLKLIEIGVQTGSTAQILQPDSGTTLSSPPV
Sequence of Cyclin-dependent kinase 4/G1/S-specific cyclin-D1 (P11802 whole entry): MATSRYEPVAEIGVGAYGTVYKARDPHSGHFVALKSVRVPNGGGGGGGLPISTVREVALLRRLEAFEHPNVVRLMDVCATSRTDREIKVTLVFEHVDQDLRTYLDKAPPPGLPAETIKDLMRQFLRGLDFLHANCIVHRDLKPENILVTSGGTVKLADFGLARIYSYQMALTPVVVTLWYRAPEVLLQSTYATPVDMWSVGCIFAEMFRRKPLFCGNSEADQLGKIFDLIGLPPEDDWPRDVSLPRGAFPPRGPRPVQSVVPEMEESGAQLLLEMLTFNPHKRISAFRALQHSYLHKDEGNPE
Sequence of Cyclin-dependent kinase 4/G1/S-specific cyclin-D1 (P24385 whole entry, further chain): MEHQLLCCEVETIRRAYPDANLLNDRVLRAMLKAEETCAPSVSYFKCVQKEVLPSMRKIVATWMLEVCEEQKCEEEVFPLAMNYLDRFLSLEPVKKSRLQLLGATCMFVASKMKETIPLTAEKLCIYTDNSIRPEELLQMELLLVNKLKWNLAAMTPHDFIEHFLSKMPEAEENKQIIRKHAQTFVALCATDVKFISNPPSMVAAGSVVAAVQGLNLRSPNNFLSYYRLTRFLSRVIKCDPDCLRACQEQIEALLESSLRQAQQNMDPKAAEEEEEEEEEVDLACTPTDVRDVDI

SMILES | IC50 [1] | IC50 [3] | IC50 [7] | IC50 [8] | IC50 [12] | IC50 [13] | IC50 [14] | other results
COc1cc(O)c2c(=O)oc3cc(O)cc(C)c3c2c1 | > 36.7 µM |  |  |  |  |  |  | 
COc1cc(O)c2c(=O)oc3c(O)c(O)cc(C)c3c2c1 | > 34.6 µM | 1.83 µM | 1.21 µM |  |  |  |  | IC50 [2]: 2.87 µM; IC50 [4]: 2.22 µM; IC50 [5]: 3.15 µM; IC50 [6]: 1.35 µM
COc1cc(O)c(C(=O)O)c(C2=C(C)C[C@@H](O)C2=O)c1 [Alternarienonic Acid] | > 35.9 µM |  |  | > 35.9 µM | > 35.9 µM | > 35.9 µM | > 35.9 µM | IC50 (Angiopoietin-1 receptor): > 35.9 µM; IC50 [9]: > 35.9 µM; IC50 [10]: > 35.9 µM; IC50 (Ephrin type-B receptor 4): > 35.9 µM; IC50 [11]: > 35.9 µM; IC50 (Focal adhesion kinase 1): > 35.9 µM
Cc1cc(O)cc2oc(=O)c3c(O)cc(OS(=O)(=O)O)cc3c12 [Alternariol 5-O-Sulfate] |  | 0.975 µM | 2.21 µM | > 29.5 µM |  |  | 2.48 µM | IC50 [15]: 2.18 µM; IC50 [2]: 1.12 µM; IC50 [4]: 2.06 µM; IC50 (Aurora kinase A): 1.15 µM; IC50 (Aurora kinase B): 0.65 µM
O=C1C[C@H](O)[C@@H]2c3c(ccc(O)c31)-c1ccc(O)c3c1[C@@]2(O)CCC3=O [Altertoxin I] | > 28.3 µM | 1.87 µM |  | > 28.3 µM | > 28.3 µM | > 28.3 µM | > 28.3 µM | IC50 (Aurora kinase B): 2.78 µM
Cc1cc(O)cc2oc(=O)c3c(O)cc(O)cc3c12 [CHEBI:64983] |  |  | 3.67 µM | > 38.7 µM |  |  |  | IC50 [10]: 3.44 µM; IC50 (Ephrin type-B receptor 4): > 38.7 µM; IC50 (Aurora kinase A): 2.82 µM
Cc1cc(O)c(O)cc1-c1cc(O)cc(O)c1C(=O)O [Desmethylaltenusin] | > 36.2 µM |  |  | > 36.2 µM | > 36.2 µM | > 36.2 µM | > 36.2 µM | 
